Measurements taken from ChEMBL document CHEMBL4689842, “EUbOPEN Chemogenomics Library wave 1” (2021).

Tested on: Fibroblast
Assay: Multiplex assay against human fibroblast
Assay type: toxicity, cell-based
Outline: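 Values for tubulin, mitochondrial-mass and membrane-permeability phenotypes are per cents of cells with healthy nuclei. These cells were identified by CellPathfinder machine-learning gating of live cells that had been stained at seeding with Hoechst33342, BioTracker Green Microtubule Cytoskeleton Dye, MitoTracker Red and Annexin V Alexa Fluor 680 and imaged on a CQ1 microscope at 37°C and 5% CO2 after compound addition. The gating first set Hoechst high-intensity objects apart from normal cells, then split normal cells into healthy, pyknosed or fragmented nuclei, and pyknosed cells into mitotic or apoptotic.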

[1] = 12 h, 1 µM, compound concentration 1 uM, replicate 1
[2] = 12 h, 1 µM, compound concentration 1 uM, replicate 2
[3] = 12 h, 10 µM, compound concentration 10 uM, replicate 1
[4] = 12 h, 10 µM, compound concentration 10 uM, replicate 2
[5] = 24 h, 1 µM, compound concentration 1 uM, replicate 1
[6] = 24 h, 1 µM, compound concentration 1 uM, replicate 2
[7] = 24 h, 10 µM, compound concentration 10 uM, replicate 1
[8] = 24 h, 10 µM, compound concentration 10 uM, replicate 2
[9] = 48 h, 1 µM, compound concentration 1 uM, replicate 1
[10] = 48 h, 1 µM, compound concentration 1 uM, replicate 2
[11] = 48 h, 10 µM, compound concentration 10 uM, replicate 1
[12] = 48 h, 10 µM, compound concentration 10 uM, replicate 2

CN(C)C(=O)N[C@H]1CC[C@H](CCN2CCN(c3cccc(Cl)c3Cl)CC2)CC1.Cl [CARIPRAZINE HYDROCHLORIDE]
Population Apoptotic (%) [1]: 65%
Population Fragmented Nuclei (%) [1]: 15%
Population Healthy Nuclei (%) [1]: 51%
Population Hoechst High Intensity Objects (%) [1]: 6%
Population Membrane Permeable-Phenotype (%) [1]: 32%
Population Mitochondria Different-Phenotype (%) [1]: 10%
Population Mitotic Cells (%) [1]: 34%
Population Normal (%) [1]: 93%
Population Pyknosed Nuclei (%) [1]: 33%
Population Tubulin-Different-Phenotype (%) [1]: 45%
Total Cell Count [1]: 83
Population Apoptotic (%) [2]: 60%
Population Fragmented Nuclei (%) [2]: 7%
Population Healthy Nuclei (%) [2]: 84%
Population Membrane Permeable-Phenotype (%) [2]: 6%
Population Mitochondria Different-Phenotype (%) [2]: 29%
Population Mitotic Cells (%) [2]: 40%
Population Pyknosed Nuclei (%) [2]: 8%
Population Tubulin-Different-Phenotype (%) [2]: 22%
Total Cell Count [2]: 61
Population Apoptotic (%) [3]: 71%
Population Fragmented Nuclei (%) [3]: 26%
Population Healthy Nuclei (%) [3]: 38%
Population Hoechst High Intensity Objects (%) [3]: 16%
Population Membrane Permeable-Phenotype (%) [3]: 16%
Population Mitochondria Different-Phenotype (%) [3]: 28%
Population Mitotic Cells (%) [3]: 28%
Population Normal (%) [3]: 83%
Population Pyknosed Nuclei (%) [3]: 34%
Population Tubulin-Different-Phenotype (%) [3]: 92%
Total Cell Count [3]: 155
Population Apoptotic (%) [4]: 36%
Population Fragmented Nuclei (%) [4]: 17%
Population Healthy Nuclei (%) [4]: 57%
Population Hoechst High Intensity Objects (%) [4]: 3%
Population Membrane Permeable-Phenotype (%) [4]: 47%
Population Mitochondria Different-Phenotype (%) [4]: 95%
Population Mitotic Cells (%) [4]: 63%
Population Normal (%) [4]: 96%
Population Pyknosed Nuclei (%) [4]: 25%
Population Tubulin-Different-Phenotype (%) [4]: 95%
Total Cell Count [4]: 79
Population Apoptotic (%) [5]: 72%
Population Fragmented Nuclei (%) [5]: 21%
Population Healthy Nuclei (%) [5]: 49%
Population Hoechst High Intensity Objects (%) [5]: 10%
Population Membrane Permeable-Phenotype (%) [5]: 21%
Population Mitochondria Different-Phenotype (%) [5]: 11%
Population Mitotic Cells (%) [5]: 28%
Population Normal (%) [5]: 89%
Population Pyknosed Nuclei (%) [5]: 29%
Population Tubulin-Different-Phenotype (%) [5]: 45%
Total Cell Count [5]: 95
Population Apoptotic (%) [6]: 66%
Population Fragmented Nuclei (%) [6]: 6%
Population Healthy Nuclei (%) [6]: 84%
Population Hoechst High Intensity Objects (%) [6]: 4%
Population Membrane Permeable-Phenotype (%) [6]: 7%
Population Mitochondria Different-Phenotype (%) [6]: 22%
Population Mitotic Cells (%) [6]: 33%
Population Normal (%) [6]: 95%
Population Pyknosed Nuclei (%) [6]: 9%
Population Tubulin-Different-Phenotype (%) [6]: 14%
Total Cell Count [6]: 67
Population Apoptotic (%) [7]: 70%
Population Fragmented Nuclei (%) [7]: 23%
Population Healthy Nuclei (%) [7]: 54%
Population Hoechst High Intensity Objects (%) [7]: 18%
Population Membrane Permeable-Phenotype (%) [7]: 17%
Population Mitochondria Different-Phenotype (%) [7]: 36%
Population Mitotic Cells (%) [7]: 29%
Population Normal (%) [7]: 81%
Population Pyknosed Nuclei (%) [7]: 21%
Population Tubulin-Different-Phenotype (%) [7]: 82%
Total Cell Count [7]: 190
Population Apoptotic (%) [8]: 94%
Population Healthy Nuclei (%) [8]: 55%
Population Hoechst High Intensity Objects (%) [8]: 3%
Population Membrane Permeable-Phenotype (%) [8]: 42%
Population Mitochondria Different-Phenotype (%) [8]: 95%
Population Mitotic Cells (%) [8]: 5%
Population Normal (%) [8]: 96%
Population Pyknosed Nuclei (%) [8]: 20%
Population Tubulin-Different-Phenotype (%) [8]: 95%
Total Cell Count [8]: 87
Population Apoptotic (%) [9]: 65%
Population Fragmented Nuclei (%) [9]: 35%
Population Healthy Nuclei (%) [9]: 46%
Population Hoechst High Intensity Objects (%) [9]: 7%
Population Membrane Permeable-Phenotype (%) [9]: 20%
Population Mitochondria Different-Phenotype (%) [9]: 4%
Population Mitotic Cells (%) [9]: 35%
Population Normal (%) [9]: 92%
Population Pyknosed Nuclei (%) [9]: 18%
Population Tubulin-Different-Phenotype (%) [9]: 56%
Total Cell Count [9]: 117
Population Apoptotic (%) [10]: 60%
Population Fragmented Nuclei (%) [10]: 25%
Population Healthy Nuclei (%) [10]: 69%
Population Hoechst High Intensity Objects (%) [10]: 11%
Population Membrane Permeable-Phenotype (%) [10]: 7%
Population Mitochondria Different-Phenotype (%) [10]: 3%
Population Mitotic Cells (%) [10]: 40%
Population Normal (%) [10]: 88%
Population Pyknosed Nuclei (%) [10]: 5%
Population Tubulin-Different-Phenotype (%) [10]: 38%
Total Cell Count [10]: 103
Population Apoptotic (%) [11]: 80%
Population Fragmented Nuclei (%) [11]: 37%
Population Healthy Nuclei (%) [11]: 53%
Population Hoechst High Intensity Objects (%) [11]: 31%
Population Membrane Permeable-Phenotype (%) [11]: 10%
Population Mitochondria Different-Phenotype (%) [11]: 20%
Population Mitotic Cells (%) [11]: 20%
Population Normal (%) [11]: 68%
Population Pyknosed Nuclei (%) [11]: 9%
Population Tubulin-Different-Phenotype (%) [11]: 81%
Total Cell Count [11]: 235
Population Apoptotic (%) [12]: 33%
Population Fragmented Nuclei (%) [12]: 33%
Population Healthy Nuclei (%) [12]: 63%
Population Hoechst High Intensity Objects (%) [12]: 32%
Population Membrane Permeable-Phenotype (%) [12]: 7%
Population Mitochondria Different-Phenotype (%) [12]: 12%
Population Mitotic Cells (%) [12]: 66%
Population Normal (%) [12]: 67%
Population Pyknosed Nuclei (%) [12]: 2%
Population Tubulin-Different-Phenotype (%) [12]: 85%
Total Cell Count [12]: 162

C[C@@H](NCCCc1cccc(C(F)(F)F)c1)c1cccc2ccccc12.Cl [CINACALCET HYDROCHLORIDE]
Population Apoptotic (%) [1]: 59%
Population Fragmented Nuclei (%) [1]: 22%
Population Healthy Nuclei (%) [1]: 46%
Population Hoechst High Intensity Objects (%) [1]: 16%
Population Membrane Permeable-Phenotype (%) [1]: 12%
Population Mitochondria Different-Phenotype (%) [1]: 14%
Population Mitotic Cells (%) [1]: 40%
Population Normal (%) [1]: 84%
Population Pyknosed Nuclei (%) [1]: 30%
Population Tubulin-Different-Phenotype (%) [1]: 57%
Total Cell Count [1]: 125
Population Apoptotic (%) [2]: 33%
Population Fragmented Nuclei (%) [2]: 10%
Population Healthy Nuclei (%) [2]: 76%
Population Hoechst High Intensity Objects (%) [2]: 9%
Population Membrane Permeable-Phenotype (%) [2]: 11%
Population Mitochondria Different-Phenotype (%) [2]: 22%
Population Mitotic Cells (%) [2]: 66%
Population Normal (%) [2]: 90%
Population Pyknosed Nuclei (%) [2]: 12%
Population Tubulin-Different-Phenotype (%) [2]: 36%
Total Cell Count [2]: 52
Population Apoptotic (%) [3]: 57%
Population Fragmented Nuclei (%) [3]: 33%
Population Healthy Nuclei (%) [3]: 35%
Population Hoechst High Intensity Objects (%) [3]: 11%
Population Membrane Permeable-Phenotype (%) [3]: 4%
Population Mitochondria Different-Phenotype (%) [3]: 73%
Population Mitotic Cells (%) [3]: 42%
Population Normal (%) [3]: 88%
Population Pyknosed Nuclei (%) [3]: 30%
Total Cell Count [3]: 155
Population Apoptotic (%) [4]: 88%
Population Fragmented Nuclei (%) [4]: 20%
Population Healthy Nuclei (%) [4]: 23%
Population Hoechst High Intensity Objects (%) [4]: 7%
Population Membrane Permeable-Phenotype (%) [4]: 33%
Population Mitochondria Different-Phenotype (%) [4]: 93%
Population Mitotic Cells (%) [4]: 11%
Population Normal (%) [4]: 92%
Population Pyknosed Nuclei (%) [4]: 55%
Population Tubulin-Different-Phenotype (%) [4]: 93%
Total Cell Count [4]: 68
Population Apoptotic (%) [5]: 38%
Population Fragmented Nuclei (%) [5]: 25%
Population Healthy Nuclei (%) [5]: 50%
Population Hoechst High Intensity Objects (%) [5]: 15%
Population Membrane Permeable-Phenotype (%) [5]: 16%
Population Mitochondria Different-Phenotype (%) [5]: 12%
Population Mitotic Cells (%) [5]: 61%
Population Normal (%) [5]: 84%
Population Pyknosed Nuclei (%) [5]: 24%
Population Tubulin-Different-Phenotype (%) [5]: 65%
Total Cell Count [5]: 128
Population Apoptotic (%) [6]: 36%
Population Fragmented Nuclei (%) [6]: 8%
Population Healthy Nuclei (%) [6]: 69%
Population Hoechst High Intensity Objects (%) [6]: 7%
Population Membrane Permeable-Phenotype (%) [6]: 5%
Population Mitochondria Different-Phenotype (%) [6]: 26%
Population Mitotic Cells (%) [6]: 63%
Population Normal (%) [6]: 92%
Population Pyknosed Nuclei (%) [6]: 22%
Population Tubulin-Different-Phenotype (%) [6]: 17%
Total Cell Count [6]: 53
Population Apoptotic (%) [7]: 65%
Population Fragmented Nuclei (%) [7]: 35%
Population Healthy Nuclei (%) [7]: 35%
Population Hoechst High Intensity Objects (%) [7]: 11%
Population Membrane Permeable-Phenotype (%) [7]: 10%
Population Mitochondria Different-Phenotype (%) [7]: 71%
Population Mitotic Cells (%) [7]: 34%
Population Normal (%) [7]: 88%
Population Pyknosed Nuclei (%) [7]: 28%
Population Tubulin-Different-Phenotype (%) [7]: 89%
Total Cell Count [7]: 208
Population Apoptotic (%) [8]: 92%
Population Fragmented Nuclei (%) [8]: 15%
Population Healthy Nuclei (%) [8]: 32%
Population Hoechst High Intensity Objects (%) [8]: 24%
Population Membrane Permeable-Phenotype (%) [8]: 52%
Population Mitochondria Different-Phenotype (%) [8]: 88%
Population Mitotic Cells (%) [8]: 7%
Population Normal (%) [8]: 75%
Population Pyknosed Nuclei (%) [8]: 51%
Population Tubulin-Different-Phenotype (%) [8]: 82%
Total Cell Count [8]: 69
Population Apoptotic (%) [9]: 46%
Population Fragmented Nuclei (%) [9]: 33%
Population Healthy Nuclei (%) [9]: 52%
Population Hoechst High Intensity Objects (%) [9]: 19%
Population Membrane Permeable-Phenotype (%) [9]: 16%
Population Mitochondria Different-Phenotype (%) [9]: 5%
Population Mitotic Cells (%) [9]: 53%
Population Normal (%) [9]: 80%
Population Pyknosed Nuclei (%) [9]: 14%
Population Tubulin-Different-Phenotype (%) [9]: 40%
Total Cell Count [9]: 130
Population Apoptotic (%) [10]: 66%
Population Fragmented Nuclei (%) [10]: 50%
Population Healthy Nuclei (%) [10]: 47%
Population Hoechst High Intensity Objects (%) [10]: 10%
Population Membrane Permeable-Phenotype (%) [10]: 15%
Population Mitochondria Different-Phenotype (%) [10]: 4%
Population Mitotic Cells (%) [10]: 33%
Population Normal (%) [10]: 89%
Population Pyknosed Nuclei (%) [10]: 1%
Population Tubulin-Different-Phenotype (%) [10]: 58%
Total Cell Count [10]: 169
Population Apoptotic (%) [11]: 90%
Population Fragmented Nuclei (%) [11]: 42%
Population Healthy Nuclei (%) [11]: 36%
Population Hoechst High Intensity Objects (%) [11]: 13%
Population Membrane Permeable-Phenotype (%) [11]: 5%
Population Mitochondria Different-Phenotype (%) [11]: 68%
Population Mitotic Cells (%) [11]: 10%
Population Normal (%) [11]: 86%
Population Pyknosed Nuclei (%) [11]: 20%
Population Tubulin-Different-Phenotype (%) [11]: 80%
Total Cell Count [11]: 226
Population Apoptotic (%) [12]: 92%
Population Fragmented Nuclei (%) [12]: 35%
Population Healthy Nuclei (%) [12]: 8%
Population Hoechst High Intensity Objects (%) [12]: 23%
Population Membrane Permeable-Phenotype (%) [12]: 25%
Population Mitochondria Different-Phenotype (%) [12]: 25%
Population Mitotic Cells (%) [12]: 7%
Population Normal (%) [12]: 76%
Population Pyknosed Nuclei (%) [12]: 55%
Population Tubulin-Different-Phenotype (%) [12]: 50%
Total Cell Count [12]: 121
